Reference: the M2OR odorant receptor database

molecular target: T1, OR1A1 (Homo sapiens) (UniProt Q9P1Q5); conditions: stereoisomer not certain
T1 sequence (whole entry): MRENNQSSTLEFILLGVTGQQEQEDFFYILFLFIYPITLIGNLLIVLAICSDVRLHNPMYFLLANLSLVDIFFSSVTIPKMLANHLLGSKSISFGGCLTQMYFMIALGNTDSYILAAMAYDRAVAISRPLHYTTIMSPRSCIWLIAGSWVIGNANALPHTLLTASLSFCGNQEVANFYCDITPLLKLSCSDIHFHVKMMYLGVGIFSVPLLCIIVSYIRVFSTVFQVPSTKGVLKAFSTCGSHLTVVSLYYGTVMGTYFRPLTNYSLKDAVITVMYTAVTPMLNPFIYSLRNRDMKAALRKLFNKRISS
Method in brief: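 Each receptor–molecule pair is labelled responsive or non-responsive (inactive) according to whether the original authors judged the measured signal statistically different from baseline. The data were taken from the main text and supplementary material of published papers and checked for typos and inconsistencies. Assay methods differed by source, with transient luciferase assays in mammalian cell lines being common.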
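Further: active if original authors judged signal statistically different from baseline.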

SMILES | odorant receptor agonist call
CCC=CCCC=CCO | inactive
Cc1cnccn1 | inactive
CC=CC(=O)C1=C(C)CCCC1(C)C | inactive
CC(=O)C1=NCCS1 | inactive
CCCCCOC(=O)CCCCC | inactive
CCCCCC1CCC(=O)O1 (configuration not stated) | active
C=CC(C)(O)CCC=C(C)CCC=C(C)C (configuration not stated) | active
CCCCCCC=CC=O | inactive
CCc1ccc(O)c(OC)c1 | inactive
C=C(C)C1CC=C(C)C(O)C1 (configuration not stated) | active
CC(C)CCCCCCCCCCC=O | inactive
COC(C=C(C)CCC=C(C)C)OC | inactive
CC1=CCC2CC1C2(C)C (configuration not stated) | inactive
CCCCCC(=O)CC(C)=O | active
COC(=O)Cc1ccccc1C | active
CCCC(=O)OC | inactive
CCCCCCCCCC(=O)[O-].[H+] | inactive
CCC(=O)O | inactive
CC(=O)OCCC(C)C | inactive

SMILES | odorant receptor agonist call
COC(=O)C(C)C | inactive
O=C(O)CCc1ccccc1 | inactive
CCCSSSCCC | inactive
COc1ccc2ccc(=O)oc2c1 | inactive
CCCCCCCCC(=O)O | inactive
CC(=O)c1cnccn1 | inactive
CC1=CCC(C(C)(C)S)CC1 (configuration not stated) | inactive
CC(=O)CC(=O)CC(C)C | active
CCCC(=O)C(C)CC (configuration not stated) | inactive
CCOC(=O)c1ccccc1 | inactive
Cc1c[nH]c2ccccc12 | inactive
O=C([O-])CCCCC(=O)[O-].[H+].[H+] | inactive
SCc1cccs1 | inactive
CCCCCC=O | inactive
CC12CCC(CC1=O)C2(C)C (configuration not stated) | inactive
CCCCCCC(=O)[O-].[H+] | inactive
CC(C)CCO | inactive
COc1nccnc1CC(C)C | inactive
